Results from ChEMBL document CHEMBL4699576, “Oxidized Juncuenin B Analogues with Increased Antiproliferative Activity on Human Adherent Cell Lines: Semisynthesis and Biological Evaluation” (J Nat Prod, 2020).
The source made the active and inactive calls. No cut-off for these calls is given here.

Experiments:
SiHa [1] = assay: Antiproliferative activity against human SiHa cells assessed as reduction in cell viability after 72 hrs by MTT assay; type: functional, cell-based
How it was run: (§1)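 Cells were grown in MEM with 10% FBS, 1% nonessential amino acids and 1% penicillin–streptomycin–amphotericin B at 37 °C in humidified 5% CO2. They were seeded at 5000 cells/well and exposed to 0.1–30 μM compound for 72 h. MTT (5 mg/mL solution) was added for 4 h, and formazan was dissolved in DMSO and read at 545 nm against untreated cells. IC50 values came from normalized sigmoidal dose–response fits.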

T47D [2] = assay: Antiproliferative activity against human T47D cells assessed as reduction in cell viability after 72 hrs by MTT assay; type: functional, cell-based; how it was run: as §1
A2780 [3] = assay: Antiproliferative activity against human A2780 cells assessed as reduction in cell viability after 72 hrs by MTT assay; type: functional, cell-based; details: A2780, 72 h; how it was run: as §1
T47D [4] = assay: Antiproliferative activity against human T47D cells assessed as reduction in cell viability at 0.1 to 30 uM after 72 hrs by MTT assay; type: functional, cell-based; details: dose microM 0.1-30, time 72.0 hrs; how it was run: as §1
HeLa [5] = assay: Antiproliferative activity against human HeLa cells assessed as reduction in cell viability at 0.1 to 30 uM after 72 hrs by MTT assay; details: dose microM 0.1-30, time 72.0 hrs
NIH3T3 [6] = assay: Antiproliferative activity against mouse NIH/3T3 cells assessed as reduction in cell viability after 72 hrs by MTT assay; type: functional, cell-based; details: NIH3T3, 72 h; how it was run: as §1
C-33-A [7] = assay: Antiproliferative activity against human C33A cells assessed as reduction in cell viability after 72 hrs by MTT assay; type: functional, cell-based
How it was run: (§2)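 C33A cells were kept in MEM with 10% FBS, 1% nonessential amino acids and 1% penicillin–streptomycin–amphotericin B at 37 °C under 5% CO2. They were seeded at 10 000 cells/well and treated with 0.1–30 μM for 72 h. MTT (5 mg/mL solution) was added for 4 h, and formazan was dissolved in DMSO and read at 545 nm against untreated controls. IC50 values came from normalized sigmoidal curve fits.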

HeLa [8] = assay: Antiproliferative activity against human HeLa cells assessed as reduction in cell viability after 72 hrs by MTT assay; type: functional, cell-based; how it was run: as §1
MCF7 [9] = assay: Antiproliferative activity against human MCF7 cells assessed as reduction in cell viability at 0.1 to 30 uM after 72 hrs by MTT assay; details: dose microM 0.1-30, time 72.0 hrs
SiHa [10] = assay: Antiproliferative activity against human SiHa cells assessed as reduction in cell viability at 0.1 to 30 uM after 72 hrs by MTT assay; type: functional, cell-based; details: dose microM 0.1-30, time 72.0 hrs; how it was run: as §1
MCF7 [11] = assay: Antiproliferative activity against human MCF7 cells assessed as reduction in cell viability after 72 hrs by MTT assay; type: functional, cell-based; details: MCF7, 72 h; how it was run: as §1
C-33-A [12] = assay: Antiproliferative activity against human C33A cells assessed as reduction in cell viability at 0.1 to 30 uM after 72 hrs by MTT assay; type: functional, cell-based; details: dose microM 0.1-30, time 72.0 hrs; how it was run: as §2
NIH3T3 [13] = assay: Antiproliferative activity against mouse NIH/3T3 cells assessed as reduction in cell viability at 0.1 to 30 uM after 72 hrs by MTT assay; type: functional, cell-based; details: dose microM 0.1-30, time 72.0 hrs; how it was run: as §1
A2780 [14] = assay: Antiproliferative activity against human A2780 cells assessed as reduction in cell viability at 0.1 to 30 uM after 72 hrs by MTT assay; type: functional, cell-based; details: dose microM 0.1-30, time 72.0 hrs; how it was run: as §1
[15] = Selectivity ratio of IC50 for antiproliferative activity against human T47D cells to IC50 for antiproliferative activity against human MCF7 cells; type: functional
MDA-MB-231 = assay: Antiproliferative activity against human MDA-MB-231 cells assessed as reduction in cell viability after 72 hrs by MTT assay; type: functional, cell-based; details: MDA-MB-231, 72 h
SGC-7901 = assay: Antiproliferative activity against human SGC-7901 cells assessed as reduction in cell viability after 48 hrs by Alamar Blue assay; type: functional, cell-based; details: SGC-7901, 48 h
AGS = assay: Antiproliferative activity against human AGS cells assessed as reduction in cell viability after 48 hrs by Alamar Blue assay; type: functional, cell-based

`C=CC1=C(C)C(=O)C=C2C3=C(CC[C@@]21OC)[C@@](C)(OC)C(=O)C=C3` (stereo in doubt) gave an IC50 (SiHa [1]) of 20 µM and an IC50 (T47D [2]) of 15 µM.
For `C=CC1=C(C)C(=O)C=C2C3=C(CC[C@@]21OC)[C@](C)(OC)C(=O)C=C3` (stereo in doubt), the IC50 (A2780 [3]) was 7.7 µM, the Activity (T47D [4]) was “Active” and the Activity (HeLa [5]) was “Active”. For the same molecule, the IC50 (SiHa [1]) was 20 µM, the IC50 (NIH3T3 [6]) was 21.6 µM and the IC50 (C-33-A [7]) was 5.3 µM. It also gave an IC50 (T47D [2]) of 15 µM.
In the case of `C=CC1=C(C)C(=O)C=C2c3ccc(O)c(C)c3CC[C@@]21OCC`, the IC50 (HeLa [8]) is reported as 3.7 µM, the IC50 (A2780 [3]) is reported as 2.8 µM and the Activity (MCF7 [9]) is reported as “Active”. The Activity (SiHa [10]) was “inactive”, the Activity (T47D [4]) was “Active” and the Activity (HeLa [5]) was “Active”. The IC50 (NIH3T3 [6]) was > 30 µM, the IC50 (C-33-A [7]) was 4.9 µM and the IC50 (T47D [2]) was 8.8 µM.
In the case of `C=CC1=C(C)C(=O)C=C2c3ccc(O)c(C)c3CC[C@@]21OC`, the IC50 (MCF7 [11]) is reported as 6.2 µM, the IC50 (HeLa [8]) is reported as 0.9 µM and the IC50 (A2780 [3]) is reported as 8.7 µM. The Activity (T47D [4]) was “Active”, the Activity (HeLa [5]) was “Active” and the IC50 (NIH3T3 [6]) was 25.8 µM. It also gave an IC50 (C-33-A [7]) of 5.3 µM.
For `C=CC1=C(C)C(=O)C(OCCCC)(OCCCC)c2c1ccc1c2C=CC(=O)C1(C)OCCCC` (racemic), the Activity (MCF7 [9]) was “inactive”, the Activity (C-33-A [12]) was “inactive” and the Activity (NIH3T3 [13]) was “inactive”. The Activity (HeLa [5]) was “inactive” and the Activity (A2780 [14]) was “inactive”.
Molecule `C=Cc1c(C)c(O)cc2c1CCc1c-2ccc(O)c1C` has an IC50 (MCF7 [11]) of 11.7 µM, an IC50 (HeLa [8]) of 2.9 µM and an IC50 (A2780 [3]) of 7.3 µM. For the same molecule, the “Ratio IC50” value [15] was 2.5, the IC50 (MDA-MB-231) was 9.4 µM and the IC50 (NIH3T3 [6]) was > 30 µM.
With `C=CC1=C(C)C(=O)C=C2C3(OC)C=CC(=O)C(C)=C3CCC21OC` (racemic; 2a) the Activity (MCF7 [9]) was “inactive”, the Activity (C-33-A [12]) was “inactive” and the Activity (NIH3T3 [13]) was “inactive”. The Activity (HeLa [5]) was “inactive” and the Activity (A2780 [14]) was “inactive”.
With `C=CC1=C2CCc3c(ccc(O)c3C)C2=CC(=O)C1(C)OCC` (racemic) the Activity (MCF7 [9]) was “inactive”, the Activity (C-33-A [12]) was “inactive” and the Activity (NIH3T3 [13]) was “inactive”. For the same molecule, the Activity (HeLa [5]) was “inactive” and the Activity (A2780 [14]) was “inactive”.
In the case of `C=CC1=C(C)C(=O)C=C2C3=C(CCC21OCC)C(C)(OCC)C(=O)C=C3` (racemic; 6b), the Activity (MCF7 [9]) is reported as “Active”, the Activity (C-33-A [12]) is reported as “Active” and the Activity (NIH3T3 [13]) is reported as “Active”. For the same molecule, the Activity (HeLa [5]) was “Active” and the Activity (A2780 [14]) was “Active”.
For `C=CC1=C(C)C(=O)C=C2c3ccc(O)c(C)c3CC[C@]21OC`, the Activity (MCF7 [9]) was “inactive”, the Activity (C-33-A [12]) was “inactive” and the Activity (HeLa [5]) was “inactive”. For the same molecule, the Activity (A2780 [14]) was “inactive”.
`C=CC1=C(C)C(=O)C=C2C3=C(CC[C@]21OC)[C@](C)(OC)C(=O)C=C3` (stereo in doubt) showed an IC50 (SiHa [1]) of 20 µM and an IC50 (T47D [2]) of 15 µM.
For `C=Cc1cc(O)cc2ccc3c(C)c(O)ccc3c12`, the IC50 (SGC-7901) was 35.9 µM and the IC50 (AGS) was 32.9 µM.
In the case of `C=Cc1c(C)c(O)c(OC)c2c3c(ccc12)C(C)(OC)C(=O)C=C3` (racemic), the Activity (MCF7 [9]) is reported as “inactive”, the Activity (C-33-A [12]) is reported as “inactive” and the Activity (NIH3T3 [13]) is reported as “inactive”. The Activity (HeLa [5]) was “inactive” and the Activity (A2780 [14]) was “inactive”.
In the case of `C=CC1=C(C)C(=O)C=C2c3ccc(O)c(C)c3CC[C@]21OCC`, the Activity (SiHa [10]) is reported as “inactive”, the Activity (C-33-A [12]) is reported as “inactive” and the Activity (HeLa [5]) is reported as “inactive”. For the same molecule, the Activity (A2780 [14]) was “inactive”.
For `C=CC1=C(C)C(=O)C=C2C3=C(CC[C@]21OC)[C@@](C)(OC)C(=O)C=C3` (stereo in doubt), the IC50 (SiHa [1]) was 20 µM, the IC50 (NIH3T3 [6]) was > 30 µM and the IC50 (T47D [2]) was 15 µM.
For `C=Cc1c(C)c(O)cc2c3c(ccc12)C(C)(OCC)C(=O)C=C3` (racemic), the Activity (MCF7 [9]) was “inactive”, the Activity (C-33-A [12]) was “inactive” and the Activity (NIH3T3 [13]) was “inactive”. For the same molecule, the Activity (HeLa [5]) was “inactive” and the Activity (A2780 [14]) was “inactive”.
For `C=CC1=C(C)C(=O)C=C2C3(OC)C=CC(=O)C(C)=C3CCC21OC` (racemic; 2b), the Activity (MCF7 [9]) was “inactive”, the Activity (C-33-A [12]) was “inactive” and the Activity (NIH3T3 [13]) was “inactive”. The Activity (HeLa [5]) was “inactive” and the Activity (A2780 [14]) was “inactive”.
With `C=CC1=C(C)C(=O)C=C2C3=C(CCC21OCC)C(C)(OCC)C(=O)C=C3` (racemic; 6a) the Activity (MCF7 [9]) was “Active”, the Activity (C-33-A [12]) was “Active” and the Activity (NIH3T3 [13]) was “Active”. For the same molecule, the Activity (HeLa [5]) was “Active” and the Activity (A2780 [14]) was “Active”.
In the case of `C=CC1=C(C)C(=O)C=C2C3(OCC)C=CC(=O)C(C)=C3CCC21OCC` (racemic), the Activity (MCF7 [9]) is reported as “inactive”, the Activity (C-33-A [12]) is reported as “inactive” and the Activity (NIH3T3 [13]) is reported as “inactive”. The Activity (HeLa [5]) was “inactive” and the Activity (A2780 [14]) was “inactive”.
